Test [1] has as its target T1, Tyrosine-protein phosphatase non-receptor type 1 (Homo sapiens, UniProt P18031).
T1 sequence (P18031 whole entry): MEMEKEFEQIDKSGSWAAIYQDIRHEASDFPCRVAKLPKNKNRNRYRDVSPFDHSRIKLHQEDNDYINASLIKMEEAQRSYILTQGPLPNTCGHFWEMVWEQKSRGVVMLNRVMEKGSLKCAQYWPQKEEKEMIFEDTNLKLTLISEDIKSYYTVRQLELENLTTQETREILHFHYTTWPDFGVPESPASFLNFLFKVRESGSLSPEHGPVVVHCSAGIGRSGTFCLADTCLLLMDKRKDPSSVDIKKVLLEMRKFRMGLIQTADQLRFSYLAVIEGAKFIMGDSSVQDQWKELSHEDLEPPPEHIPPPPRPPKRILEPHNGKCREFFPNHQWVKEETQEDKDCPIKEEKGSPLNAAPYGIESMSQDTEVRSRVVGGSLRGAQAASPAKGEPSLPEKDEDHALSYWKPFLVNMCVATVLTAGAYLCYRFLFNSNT
In words: Binding affinity to recombinant human PTP1B measured by Surface plasmon resonance assay.

Another test concerns Mus musculus. In words: Antidiabetic activity in diabetic db/db C57BL/K mouse assessed as decrease in blood glucose at 0.5 umol/kg, sc qd for 7 days measured at 1 hr post-last drug dosing by blood glucose meter analysis. Type of test: functional. The following applies: 168 h, time 7 day. The method, boiled down:
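Diabetic db/db mice received a daily s.c. dose (0.5 or 2 μmol/kg) or vehicle for one week. Blood glucose was compared at baseline and at 1 week, and the value is the percent decrease of blood glucose. Liraglutide was the positive control.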

Test [2] deals with T1, Tyrosine-protein phosphatase non-receptor type 1. In words: Inhibition of recombinant N-terminal His-tagged human PTP1B (E2 to N321) expressed in Escherichia coli expression system assessed by dephosphorylation of substrate pNPP measured for 4 mins by plate reader analysis.
Test [3] deals with T2, Tyrosine-protein phosphatase non-receptor type 1 (Homo sapiens) (UniProt P18031).
T2 sequence (whole entry): T1 sequence (P18031 whole entry)
In words: Binding affinity to recombinant human PTP1B assessed as off-rate constant, Koff measured by Surface plasmon resonance assay. For orientation: SPR reads the build-up and loss of mass on a sensor chip optically.

Test [4] concerns the target T2, Tyrosine-protein phosphatase non-receptor type 1 (Homo sapiens). In words: Inhibition of PTP1B in human insulin resistant HepG2 cells assessed as induction of 2-NBDG uptake incubated with compound for 24 hrs followed by treatment with insulin for 30 mins and later incubated with 2-NBDG for 30 mins by fluorimetric method. The following applies: dose 0.1-10 µM, time 25.0 hrs. Format: cell-based. Put shortly:
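HepG2 cells were made insulin-resistant with palmitic acid, then treated 24 h with test agents at several concentrations. Vehicle was equal-volume DMSO. Mean ± SD, n = 4, compared with vehicle.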

Test [5] shares this target. In words: Binding affinity to recombinant human PTP1B assessed as on-rate constant, Kon measured by Surface plasmon resonance assay.

Peptide text beside a SMILES is read from it. * marks the point of attachment. Palmitoyl = CCCCCCCCCCCCCCCC(=O)*

Six molecules from ChEMBL document CHEMBL4706773, “Discovery of Novel PTP1B Inhibitors Derived from the BH3 Domain of Proapoptotic Bcl-2 Proteins with Antidiabetic Potency” (ACS Med Chem Lett, 2021) can be followed below.

By Kd is commonly meant the concentration at which binding is half-saturated. The term inhibition in vivo denotes the percentage by which the read-out fell short of the control. One may read the IC50 as the concentration needed to halve the response being measured.

Regarding `CCCCCCCCCCCCCCCC(=O)N[C@@H](CS)C(=O)N[C@@H](C)C(=O)N[C@H](C(=O)N[C@@H](CCC(N)=O)C(=O)N[C@@H](CC(C)C)C(=O)N[C@@H](CCCNC(=N)N)C(=O)N[C@@H](CCCNC(=N)N)C(=O)N[C@@H](Cc1ccccc1)C(=O)NCC(=O)N[C@@H](CC(=O)O)C(=O)N[C@@H](CCCCN)C(=O)N[C@@H](CC(C)C)C(=O)O)[C@@H](C)O` (Palmitoyl-CATQLRRFGDKL-OH), the dissociation constant Kd result in test [1] is “Not Active”.

On to `CCCCCCCCCCCCCCCC(=O)N[C@H](C(=O)N[C@@H](C)C(=O)N[C@@H](CCCNC(=N)N)C(=O)N[C@@H](CCCCN)C(=O)N[C@@H](CC(C)C)C(=O)N[C@@H](CCC(N)=O)C(=O)N[C@@H](CS)C(=O)N[C@H](C(=O)N[C@@H](C)C(=O)N[C@@H](CC(=O)O)C(=O)N[C@@H](CCC(N)=O)C(=O)N[C@@H](Cc1ccccc1)C(=O)O)[C@@H](C)CC)[C@@H](C)CC` (Palmitoyl-IARKLQCIADQF-OH), for which, in test [1], the Kd entry is “Not Active”.

For `CCCCCCCCCCCCCCCC(=O)N[C@@H](Cc1ccc(O)cc1)C(=O)NCC(=O)N[C@@H](CCCNC(=N)N)C(=O)N[C@@H](CCC(=O)O)C(=O)N[C@@H](CC(C)C)C(=O)N[C@@H](CCCNC(=N)N)C(=O)N[C@@H](CCCNC(=N)N)C(=O)N[C@@H](CCSC)C(=O)N[C@@H](CO)C(=O)N[C@@H](CC(=O)O)C(=O)N[C@@H](CCC(=O)O)C(=O)N[C@@H](Cc1ccccc1)C(=O)O` (Palmitoyl-YGRELRRMSDEF-OH), in test [1], the dissociation constant Kd result was “Not Active”.

Take `CCCCCCCCCCCCCCCC(=O)N[C@@H](CCC(=O)NCCCC[C@H](NC(=O)[C@H](C)NC(=O)[C@H](C)NC(=O)[C@H](CCC(N)=O)NC(=O)CNC(=O)[C@H](CCC(=O)O)NC(=O)[C@H](CC(C)C)NC(=O)[C@H](Cc1ccc(O)cc1)NC(=O)[C@H](CO)NC(=O)[C@H](CO)NC(=O)[C@@H](NC(=O)[C@H](CC(=O)O)NC(=O)[C@H](CO)NC(=O)[C@@H](NC(=O)[C@H](Cc1ccccc1)NC(=O)[C@@H](NC(=O)CNC(=O)[C@H](CCC(=O)O)NC(=O)[C@H](C)NC(=O)[C@@H](N)Cc1cnc[nH]1)[C@@H](C)O)[C@@H](C)O)C(C)C)C(=O)N[C@@H](CCC(=O)O)C(=O)N[C@@H](Cc1ccccc1)C(=O)N[C@H](C(=O)N[C@@H](C)C(=O)N[C@@H](Cc1c[nH]c2ccccc12)C(=O)N[C@@H](CC(C)C)C(=O)N[C@H](C(=O)N[C@@H](CCCNC(=N)N)C(=O)NCC(=O)N[C@@H](CCCNC(=N)N)C(=O)NCC(=O)O)C(C)C)[C@@H](C)CC)C(=O)O` [LIRAGLUTIDE]: in the test on Mus musculus, the inhibition in vivo at 0.5 µmol/kg was found to be 72.6%.

Turning to H-STKKLSECLKRIGDELDSNM-OH, in test [2], the IC50 was determined as 5250 nM. Further, the values for the K in test [3] and in test [5] were 8.39 10^-4/s and 9.73 10^3/M.s, respectively. In addition, in test [4], the inhibition entry was “Dose-dependent effect”. Moreover, the Kd in test [1] (read-out: Kd) came out at 86.3 nM.

Consider H-WAREIGAQLRRMADDLNAQY-OH, for which, in test [2], the IC50 is 6840 nM. In addition, the K in test [3] was 1.52 10^-4/s; in test [5], 1.45 10^4/M.s. For the same molecule, the inhibition entry in test [4] was “Dose-dependent effect”. Also, the Kd in test [1] (read-out: Kd) is 105 nM.
